In brackets after ≈: the same amount, converted by molar mass.
Key:
[1] = Cytotoxicity against human WiDr cells by MTT assay; type: cell-based; details: read-out: ED50 (the source's name)
Method in brief: (§1)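 MTT read-out on human tumour cells: Hepa59T/VGH liver carcinoma, WiDr colon adenocarcinoma, A-549 lung carcinoma and MCF-7 breast adenocarcinoma. ED50 taken as the sample concentration giving 50% lower absorbance than untreated cells.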

[2] = Cytotoxicity against human MCF7 cells by MTT assay; type: cell-based; details: read-out: ED50 (the source's name); method in brief: as §1
[3] = Cytotoxicity against human hepa59T/VGH cells by MTT assay; type: cell-based, Hepa 59T/VGH; details: read-out: ED50 (the source's name); method in brief: as §1
[4] = Antiinflammatory activity assessed as inhibition of fMLP-induced elastase release in human neutrophils at 10 ug/mL relative to control; type: functional, cell-based, Neutrophil
Method in brief: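 Neutrophils (6 × 10⁵/mL) supplemented with MeO-Suc-Ala-Ala-Pro-Val-p-nitroanilide (100 µM) elastase substrate, equilibrated 2 min at 37 °C, then exposed to test sample for 5 min. Stimulation with FMLP (100 nM)/cytochalasin B (0.5 µg/mL); elastase release followed continuously as absorbance change at 405 nm. DMSO-treated cells served as the 100% reference.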

[5] = Cytotoxicity against human A549 cells by MTT assay; type: cell-based; details: read-out: ED50 (the source's name); method in brief: as §1

With C=C1CCCC(C)(C)[C@@H]1CC/C(=C\CC[C@@H]1[C@@]2(C)CCCC(C)(C)[C@@H]2CC[C@@]1(C)O)CO the CC50 [1] was > 10 µg/mL, the CC50 [2] was > 10 µg/mL and the CC50 [3] was > 10 µg/mL. For the same compound, the “Elastase release (% of DMSO control)” value [4] was 74.4% and the CC50 [5] was > 10 µg/mL.

COc1cccc2c1C(=O)c1c(O)c3c(c(O)c1C2=O)C[C@@](O)(C(=O)CO)C[C@@H]3O[C@H]1C[C@H](N)[C@H](O)[C@H](C)O1 [DOXORUBICIN] showed a CC50 [1] of 0.12 µg/mL (≈ 0.221 µM), a CC50 [2] of 0.12 µg/mL (≈ 0.221 µM) and a CC50 [3] of 0.11 µg/mL (≈ 0.202 µM). For the same compound, the CC50 [5] was 0.21 µg/mL (≈ 0.386 µM).

With C=C1CCCC(C)(C)[C@@H]1C[C@@H]1O[C@]2(C)CC[C@H]3C(C)(C)CCC[C@]3(C)[C@H]2CC/C=C\1C the CC50 [1] was > 10 µg/mL, the CC50 [2] was > 10 µg/mL and the CC50 [3] was > 10 µg/mL. The “Elastase release (% of DMSO control)” value [4] was 82% and the CC50 [5] was > 10 µg/mL.

In the case of C=C1CCCC(C)(C)[C@@H]1CC[C@](C)(O)[C@@H]1CCC2[C@@](C)(CC[C@H]3C(C)(C)CCC[C@]23C)O1 (some centres undefined), the CC50 [1] is reported as > 10 µg/mL, the CC50 [2] is reported as > 10 µg/mL and the CC50 [3] is reported as > 10 µg/mL. For the same compound, the “Elastase release (% of DMSO control)” value [4] was 81.3% and the CC50 [5] was > 10 µg/mL.

For C=C1CCCC(C)(C)[C@@H]1C[C@@H](O)/C(C)=C/CC[C@@H]1[C@@]2(C)CCCC(C)(C)[C@@H]2CC[C@@]1(C)O, the CC50 [1] was > 10 µg/mL, the CC50 [2] was > 10 µg/mL and the CC50 [3] was > 10 µg/mL. For the same compound, the “Elastase release (% of DMSO control)” value [4] was 79.3% and the CC50 [5] was > 10 µg/mL.

For C=C1CCCC(C)(C)[C@@H]1CC/C(C)=C/CC[C@@H]1[C@@]2(C)CCCC(C)(C)[C@@H]2CC[C@@]1(C)O [AMBREIN], the CC50 [1] was > 10 µg/mL, the CC50 [2] was > 10 µg/mL and the CC50 [3] was > 10 µg/mL. The IC50 ([4]; Homo sapiens, Neutrophil) was 4.6 µg/mL (≈ 10.7 µM) and the CC50 [5] was > 10 µg/mL.

For C=C1CCCC(C)(C)[C@@H]1C[C@@H](OC(=O)c1ccccc1)/C(C)=C/CC[C@@H]1[C@@]2(C)CCCC(C)(C)[C@@H]2CC[C@@]1(C)O, the CC50 [1] was > 10 µg/mL, the CC50 [2] was > 10 µg/mL and the CC50 [3] was > 10 µg/mL. The “Elastase release (% of DMSO control)” value [4] was 85.6% and the CC50 [5] was > 10 µg/mL.

In the case of C=C1CCCC(C)(C)[C@@H]1C/C=C(\C)[C@H]1CC[C@@H]2[C@@]3(C)CCCC(C)(C)[C@@H]3CC[C@@]2(C)O1, the CC50 [1] is reported as > 10 µg/mL, the CC50 [2] is reported as > 10 µg/mL and the CC50 [3] is reported as > 10 µg/mL. The “Elastase release (% of DMSO control)” value [4] was 92.2% and the CC50 [5] was > 10 µg/mL.

With C=C1CCCC(C)(C)[C@@H]1CCC(C)=O the CC50 [1] was > 10 µg/mL, the CC50 [2] was > 10 µg/mL and the CC50 [3] was > 10 µg/mL. For the same compound, the CC50 [5] was > 10 µg/mL.

For C=C1CCCC(C)(C)[C@@H]1C[C@H](OC(=O)c1ccccc1)/C(C)=C/CC[C@@H]1[C@@]2(C)CCCC(C)(C)[C@@H]2CC[C@@]1(C)O, the CC50 [1] was > 10 µg/mL, the CC50 [2] was > 10 µg/mL and the CC50 [3] was > 10 µg/mL. For the same compound, the “Elastase release (% of DMSO control)” value [4] was 115.5% and the CC50 [5] was > 10 µg/mL.

Work on C=C1CCCC(C)(C)[C@@H]1C[C@H](O)/C(C)=C/CC[C@@H]1[C@@]2(C)CCCC(C)(C)[C@@H]2CC[C@@]1(C)O yielded a CC50 [1] of 7.8 µg/mL (≈ 17.5 µM), a CC50 [2] of 4 µg/mL (≈ 8.99 µM) and a CC50 [3] of 5.7 µg/mL (≈ 12.8 µM). The “Elastase release (% of DMSO control)” value [4] was 132.7% and the CC50 [5] was 6.4 µg/mL (≈ 14.4 µM).

In the case of C=C1CCCC(C)(C)[C@@H]1CC/C(=C/CC[C@@H]1[C@@]2(C)CCCC(C)(C)[C@@H]2CC[C@@]1(C)O)COC(=O)c1ccccc1, the CC50 [1] is reported as > 10 µg/mL, the CC50 [2] is reported as > 10 µg/mL and the CC50 [3] is reported as > 10 µg/mL. The “Elastase release (% of DMSO control)” value [4] was 75.6% and the CC50 [5] was > 10 µg/mL.

Work on C=C1CCCC(C)(C)[C@@H]1CC(=O)/C(C)=C/CC[C@@H]1[C@@]2(C)CCCC(C)(C)[C@@H]2CC[C@@]1(C)O yielded a CC50 [1] of 10 µg/mL (≈ 22.6 µM), a CC50 [2] of 8.5 µg/mL (≈ 19.2 µM) and a CC50 [3] of 6.8 µg/mL (≈ 15.4 µM). The “Elastase release (% of DMSO control)” value [4] was 95.1% and the CC50 [5] was 5.3 µg/mL (≈ 12 µM).

In the case of O=c1c(-c2ccc(O)cc2)coc2cc(O)cc(O)c12 [GENISTEIN], the “Elastase release (% of DMSO control)” value [4] is reported as 51.6%.

From ChEMBL document CHEMBL1141421, “Chemical transformation and biological activities of ambrein, a major product of ambergris from Physeter macrocephalus (sperm whale)” (J Nat Prod, 2007)
